Measured values as given in ChEMBL document CHEMBL1165950, “Design and synthesis of new potent anticancer pyrazoles with high FLT3 kinase inhibitory selectivity” (Bioorg Med Chem, 2010).

What was measured:
Type in all cases: functional
HL-60(TB) = assay: Cytotoxicity against human HL-60(TB) cells assessed as cell growth at 1 uM after 48 hrs by sulforhodamine B assay; conditions: HL-60, 48 h, read-out: Activity
Method in brief: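 NCI 60-cell panel. Cells are grown in RPMI 1640 with 5% FBS and 2 mM L-glutamine, seeded at 5000–40,000 cells/well according to doubling time, and preincubated 24 h. Time-zero plates are TCA-fixed. Compound from DMSO stock is given at five 10-fold or 1/2-log concentrations for 48 h at 37 °C, 5% CO2. Suspension cells are fixed with 80% TCA (final 16%) and SRB-stained, with absorbance at 515 nm. Percent growth is derived from Tz, control and test readings.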

CCRF-CEM = assay: Cytotoxicity against human CCRF-CEM cells assessed as cell growth at 10 uM; conditions: read-out: Activity
Method in brief: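 Single-dose NCI-60 screen at 10 µM. Cells were grown in RPMI 1640 with 5% FBS and 2 mM L-glutamine, then treated for 48 h at 37 °C. Protein was measured by SRB staining with absorbance at 515 nm. Percentage growth was recorded, and inhibition percentage was calculated as 100 minus growth percentage.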

CAKI-1 = assay: Cytotoxicity against human Caki1 cells assessed as cell growth at 1 uM after 48 hrs by sulforhodamine B assay; conditions: CAKI-1, 48 h, read-out: Activity
SK-MEL-5 = assay: Cytotoxicity against human SK-MEL-5 cells assessed as cell growth at 1 uM after 48 hrs by sulforhodamine B assay; conditions: SK-MEL-5, 48 h, read-out: Activity
[1] = Cytotoxicity against human […] cells assessed as cell growth at 10 uM; conditions: read-out: Activity
Method in brief: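 NCI-60 screen: cells grown in RPMI 1640 with 5% FBS and 2 mM L-glutamine, plated at 5000–40,000 cells/well according to doubling time, and preincubated 24 h at 37 °C, 5% CO2. The single 10 µM dose (DMSO stock) was added, then incubated 48 h. Cells were TCA-fixed and stained with 0.4% SRB, read at 515 nm, and growth % calculated against time-zero and control plates.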

PC-3 = assay: Cytotoxicity against human PC3 cells assessed as cell growth at 10 uM after 48 hrs by sulforhodamine B assay; conditions: PC-3, 48 h, read-out: Activity
NCI-H460 = assay: Cytotoxicity against human NCI-H460 cells assessed as cell growth at 1 uM after 48 hrs by sulforhodamine B assay; conditions: NCI-H460, 48 h, read-out: Activity
UO-31 = assay: Cytotoxicity against human UO31 cells assessed as cell growth at 10 uM after 48 hrs by sulforhodamine B assay; conditions: UO-31, 48 h, read-out: Activity
NCI-H226 [2] = assay: Cytotoxicity against human NCI-H226 cells assessed as cell growth at 100 nM after 48 hrs by sulforhodamine B assay; conditions: NCI-H226, 48 h, read-out: Activity
MCF7 [3] = assay: Cytotoxicity against human MCF7 cells assessed as cell growth at 10 uM after 48 hrs by sulforhodamine B assay; conditions: MCF7, 48 h, read-out: Activity
MDA-MB-435 = assay: Cytotoxicity against human MDA-MB-435 cells assessed as cell growth at 0.01 uM after 48 hrs by sulforhodamine B assay; conditions: MDA-MB-435, 48 h, read-out: Activity
MCF7 [4] = assay: Cytotoxicity against human MCF7 cells assessed as cell growth at 0.001 uM after 48 hrs by sulforhodamine B assay; conditions: MCF7, 48 h, read-out: Activity
RXF 393 [5] = assay: Cytotoxicity against human RXF393 cells assessed as cell growth at 10 uM after 48 hrs by sulforhodamine B assay; conditions: RXF 393, 48 h, read-out: Activity
SK-MEL-28 [6] = assay: Cytotoxicity against human SK-MEL-28 cells assessed as cell growth at 0.001 uM after 48 hrs by sulforhodamine B assay; conditions: SK-MEL-28, 48 h, read-out: Activity
DU-145 = assay: Cytotoxicity against human DU145 cells assessed as cell growth at 0.01 uM after 48 hrs by sulforhodamine B assay; conditions: DU-145, 48 h, read-out: Activity
SR [7] = assay: Growth inhibition of human SR cells after 48 hrs by sulforhodamine B assay
Method in brief: (§1)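 NCI 60-cell screen, five-dose mode. Cells grown in RPMI 1640 with 5% FBS and 2 mM L-glutamine and plated at 5000-40,000 cells/well according to doubling time. After 24 h preincubation, a Tz plate was TCA-fixed. Five concentrations (10-fold or 1/2 log dilutions) were applied for 48 h at 37 °C. SRB staining read at 515 nm. IC50 taken from [(Ti-Tz)/(C-Tz)]×100 = 50.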

HCC 2998 [8] = assay: Cytotoxicity against human HCC2998 cells assessed as cell growth at 10 uM after 48 hrs by sulforhodamine B assay; conditions: HCC 2998, 48 h, read-out: Activity
[9] = Cytotoxicity against human […] cells assessed as cell growth at 10 uM after 48 hrs by sulforhodamine B assay; conditions: read-out: Activity
SR [10] = assay: Cytotoxicity against human SR cells assessed as cell growth at 0.001 uM after 48 hrs by sulforhodamine B assay; conditions: read-out: Activity
HCC 2998 [11] = assay: Cytotoxicity against human HCC2998 cells assessed as cell growth at 1 uM after 48 hrs by sulforhodamine B assay; conditions: HCC 2998, 48 h, read-out: Activity
HCC 2998 [12] = assay: Growth inhibition of human HCC2998 cells after 48 hrs by sulforhodamine B assay; conditions: HCC 2998, 48 h; method in brief: as §1
ACHN = assay: Cytotoxicity against human ACHN cells assessed as cell growth at 0.01 uM after 48 hrs by sulforhodamine B assay; conditions: read-out: Activity
SK-MEL-28 [13] = assay: Growth inhibition of human SK-MEL-28 cells after 48 hrs by sulforhodamine B assay; conditions: SK-MEL-28, 48 h; method in brief: as §1
NCI-H226 [14] = assay: Growth inhibition of human NCI-H226 cells after 48 hrs by sulforhodamine B assay; conditions: NCI-H226, 48 h; method in brief: as §1
SF-295 = assay: Cytotoxicity against human SF295 cells assessed as cell growth at 100 nM after 48 hrs by sulforhodamine B assay; conditions: SF-295, 48 h, read-out: Activity
NCI-H226 [15] = assay: Cytotoxicity against human NCI-H226 cells assessed as cell growth at 10 uM after 48 hrs by sulforhodamine B assay; conditions: NCI-H226, 48 h, read-out: Activity
SR [16] = assay: Cytotoxicity against human SR cells assessed as cell growth at 100 nM after 48 hrs by sulforhodamine B assay; conditions: read-out: Activity
RXF 393 [17] = assay: Cytotoxicity against human RXF393 cells assessed as cell growth at 100 nM after 48 hrs by sulforhodamine B assay; conditions: RXF 393, 48 h, read-out: Activity
RXF 393 [18] = assay: Growth inhibition of human RXF393 cells after 48 hrs by sulforhodamine B assay; conditions: RXF 393, 48 h; method in brief: as §1
RXF 393 [19] = assay: Cytotoxicity against human RXF393 cells assessed as cell growth at 1 uM after 48 hrs by sulforhodamine B assay; conditions: RXF 393, 48 h, read-out: Activity
RXF 393 [20] = assay: Cytotoxicity against human RXF393 cells assessed as cell growth at 0.001 uM after 48 hrs by sulforhodamine B assay; conditions: RXF 393, 48 h, read-out: Activity
[21] = read-out: LC50 (the source's name)

Structure (SMILES): COc1cc(C)cc(-c2c(-c3ccnc(-c4ccc(N(C)C)cc4)c3)cnn2CC#N)c1
- growth at 1 µM (HL-60(TB)): -27%
- growth at 10 µM (CCRF-CEM): 3.55%
- growth at 1 µM (CAKI-1): -21%
- growth at 1 µM (SK-MEL-5): -31%
- growth at 10 µM [1]: 0.08%
- growth at 10 µM (PC-3): 4%
- growth at 1 µM (NCI-H460): -53%
- growth at 10 µM (UO-31): 7%

Structure (SMILES): COc1cc(C)cc(-c2nn(CC#N)cc2-c2ccc(-c3cccc(C(C)=O)c3)nc2)c1
- growth at 1 µM (HL-60(TB)): 2%
- growth at 0.1 µM (NCI-H226 [2]): 86%
- growth at 10 µM (MCF7 [3]): -28%
- growth at 10 µM (CCRF-CEM): 15.4%
- growth at 0.01 µM (MDA-MB-435): 94%
- growth at 0.001 µM (MCF7 [4]): 94%
- growth at 10 µM (RXF 393 [5]): -58%
- growth at 0.001 µM (SK-MEL-28 [6]): 92%
- growth at 0.01 µM (DU-145): 98%
- GI50 (SR [7]): 1.62 µM
- LC50 (concentration killing 50% of cells) (SR [7]): > 100 µM
- TGI (SR [7]): > 100 µM
- growth at 1 µM (SK-MEL-5): -13%
- growth at 10 µM (HCC 2998 [8]): -62%
- growth at 10 µM [9]: -21%
- growth at 0.001 µM (SR [10]): 97%
- growth at 10 µM [1]: 17.7%
- growth at 10 µM (PC-3): 1%
- growth at 1 µM (HCC 2998 [11]): -17%
- growth at 1 µM (NCI-H460): -27%
- GI50 (HCC 2998 [12]): 2.08 µM
- TGI (HCC 2998 [12]): 6.77 µM
- CC50 (HCC 2998 [12]; [21]): 54.4 µM
- growth at 0.01 µM (ACHN): 90%
- GI50 (SK-MEL-28 [13]): 3.63 µM
- TGI (SK-MEL-28 [13]): 93.6 µM
- CC50 (SK-MEL-28 [13]; [21]): > 100 µM
- GI50 (NCI-H226 [14]): 4.29 µM
- TGI (NCI-H226 [14]): 82.3 µM
- CC50 (NCI-H226 [14]; [21]): > 100 µM
- growth at 0.1 µM (SF-295): 75%
- growth at 10 µM (NCI-H226 [15]): -3%
- growth at 0.1 µM (SR [16]): 57%
- growth at 10 µM (UO-31): -6%
- growth at 0.1 µM (RXF 393 [17]): 73%
- GI50 (RXF 393 [18]): 1.49 µM
- LC50 (concentration killing 50% of the starting cells) (RXF 393 [18]): 8.62 µM
- TGI (RXF 393 [18]): 3.59 µM
- growth at 1 µM (RXF 393 [19]): -58%
- growth at 0.001 µM (RXF 393 [20]): 90%
